Screening data from PubChem BioAssay.
E-sel inducer: induces E-selectin expression in human endothelial cells; P16581; HUVEC E-selectin immunofluorescence imaging; normalized: neutral wells 0, TNF-alpha wells 100; activation, % at 7.58 µM; 0.37% of 260,000 active;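 active = mean E-selectin-positive cell signal at least 10% of the positive control, reached in at least 60% of replicates, without over 20% cell loss; inconclusive = no rule given, readout overlaps actives, possibly toxicity-flagged; inactive = the rest, including those meeting only one limit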
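Material: HUVEC primary endothelial cells; Amount: 3,000 cells per well; Dosing: single concentration; Medium: EGM-2 growth medium on 0.1% gelatin-coated wells; Read-out basis: percent E-selectin-positive cells; Signal: immunofluorescence imaging; Control set: TNF-alpha, DMSO.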
SIRT5 inh: inhibitors of human sirtuin-5 desuccinylase. Q9NXA8. Purified SirT5, succinyl-peptide AMC, trypsin-coupled fluorescence. inhibition, % at 15 µM. 1.1% of 330,000 active. AID 652115; in the data active = inhibition above about 15%; inconclusive = no clear call, values can overlap the other calls
Target sequence (Q9NXA8 whole entry, looked up): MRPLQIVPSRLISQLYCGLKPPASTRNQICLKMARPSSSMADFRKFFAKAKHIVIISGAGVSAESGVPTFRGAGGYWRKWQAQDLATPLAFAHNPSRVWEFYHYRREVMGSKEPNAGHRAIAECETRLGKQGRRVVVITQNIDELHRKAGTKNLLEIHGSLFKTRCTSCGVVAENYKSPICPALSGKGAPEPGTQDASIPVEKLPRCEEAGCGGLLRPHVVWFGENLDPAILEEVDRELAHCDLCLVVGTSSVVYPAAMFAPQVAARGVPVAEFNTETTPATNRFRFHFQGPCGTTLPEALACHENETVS
miR122 inh: miR-122 inhibition in Huh7 cells; Huh7 miR-122 Renilla luciferase sensor, 48 h; neutral wells = 0, positive control = 100; activation (reporter increase), % at 12.5 µM; 0.3% of 340,000 active;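 active = mean replicate activation score at least 90 and every replicate individually at or above 90; inconclusive = only one of the two criteria met; inactive = neither criterion met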;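 note: higher luciferase means less miR-122 activity so hits act as miR-122 inhibitors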
FGF22 binding: binders of recombinant human FGF22 by thermal shift; 1.5% of 340,000 active; activity (Tm shift, normalised), % at 9.99 µM; SYPRO orange fluorescence; percent of sucrose octasulfate shift, DMSO zero; Q9HCT0;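 active = mean Tm shift, scaled 0 neutral to 100 positive control, at about 1.3% or above, every replicate too, limit read from the data; inconclusive = no clear call, values can overlap the other calls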
Target sequence (Q9HCT0 whole entry, looked up): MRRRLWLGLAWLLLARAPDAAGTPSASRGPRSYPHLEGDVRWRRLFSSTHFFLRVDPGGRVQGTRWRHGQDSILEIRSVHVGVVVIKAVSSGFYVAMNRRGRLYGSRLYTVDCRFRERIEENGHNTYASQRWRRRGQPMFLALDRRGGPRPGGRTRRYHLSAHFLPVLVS
S100A4 MyoIIA: S100A4-myosin IIA interaction inhibition; S100A4/TAMRA-MyoIIA peptide fluorescence polarization; inhibition, % at 10.7 µM; 0.14% of 360,000 active;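 active = mean inhibition of at least 70% across replicates, with every replicate also reaching that level; inconclusive = mean inhibition reaches 70% but some replicates fall short; inactive = mean inhibition below 70%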
Target sequence (P26447 whole entry, looked up): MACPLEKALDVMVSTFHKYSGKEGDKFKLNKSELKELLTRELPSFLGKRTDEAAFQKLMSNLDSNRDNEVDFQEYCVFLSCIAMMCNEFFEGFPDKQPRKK
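Assay system: human S100A4 monomer with TAMRA-labelled myosin IIA peptide / Buffer or medium: Calcium-containing HEPES buffer, pH 7.2 / Reagent: TAMRA-labelled myosin IIA heavy-chain peptide probe, 5 nM / Compound: one dose per compound / Timing: polarization read 5 min after assay mix addition, stable 5–60 min / Benchmarks: neutral control DMSO, positive control TFP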
Numbers stand for hits; . = inactive; ? = inconclusive; / = no result shown. Compounds with a hit are over-represented: about 2.5% of the library has one in this group of screens.

SMILES	E-sel inducer	SIRT5 inh	miR122 inh	FGF22 binding	S100A4 MyoIIA
Cc1csc(NC(=O)Cc2ccccc2[N+](=O)[O-])n1	.	17	/	.	.
C[C@@H]1CN([C@H](C)CO)S(=O)(=O)c2ccc(C3=CCCCC3)cc2O[C@@H]1CN(C)C(=O)Nc1ccc2c(c1)OCO2	.	15	.	.	.
CC1CCC(NC(=O)C2CCN(S(=O)(=O)c3ccc4nc5c(c(C(=O)O)c4c3)CC(C)CC5)CC2)CC1 (centres undefined)	.	.	/	43.2	.
CCc1ccccc1NC(=O)c1cccc(NC(=O)/C=C/c2ccco2)c1	.	/	.	/	/
CC(C)CC#Cc1ccc2c(c1)O[C@@H](CN(C)C(=O)CC1CC1)[C@H](C)CN([C@@H](C)CO)S2(=O)=O	.	.	.	.	.
CCN(C[C@H]1N[C@@](Cc2ccccc2)(C(=O)OC)[C@H]2C(=O)N(C)C(=O)[C@@H]12)C(=O)c1ccc(F)cc1	.	/	/	43	.
N=c1sccn1CC(=O)Nc1ccc(S(N)(=O)=O)cc1	/	.	.	.	.
COc1cccc(CN(C)C[C@H]2OCc3ccccc3-c3c(n(C)c4ccccc34)C(=O)N([C@H](C)CO)C[C@@H]2C)c1	.	.	/	/	.
COc1cc(NS(=O)(=O)c2ccc(C)cc2)c2c(c1N)C(=O)c1ccccc1C2=O	127.3	.	.	.	.
C[C@H](CO)N1C[C@H](C)[C@@H](CN(C)Cc2ccc(-c3ccccc3)cc2)Oc2c(NC(=O)C3CC3)cccc2C1=O	.	.	.	147.9	.
CCN(CC)S(=O)(=O)c1ccc(Cl)c(NC(=S)NC(=O)C2CCCC2)c1	.	.	.	.	.
COc1ccccc1OCCOc1ccc(/C=C2\C(=N)N3N=C(S(C)(=O)=O)SC3=NC2=O)cc1	.	.	.	2.1	.
CCCC(=O)Nc1ccc2c(c1)OC[C@@H](C)NC[C@H](C)[C@@H](OC)CN(C)C2=O	.	.	/	.	.
C[C@@H]1CCCCO[C@H](CN(C)C)[C@@H](C)CN([C@H](C)CO)C(=O)c2cc(NC(=O)Nc3ccc4c(c3)OCO4)ccc2O1	.	.	.	.	.
NC(=NC(=O)c1ccc(Cl)cc1)N1N=CCC1c1ccccc1 (centres undefined)	/	16	.	.	.
CCn1cc(CN2N=C(C)CC2c2ccccc2)c(C)n1 (centres undefined)	/	.	/	44.0	.
Cc1nn(CCO)c2ncc(C(=O)c3cc(Cl)ccc3O)cc12	.	.	.	.	.
C/C=C/c1ccc2c(c1)O[C@H](CN(C)Cc1ccncc1)[C@@H](C)CN([C@H](C)CO)S2(=O)=O	.	.	.	.	.
Cc1cccc(S(=O)(=O)N2CCCCN3[C@H](CO)[C@@H](c4ccc(-c5ccccc5)cc4)[C@@H]3C2)c1	/	15.6	.	.	.
CNC[C@H]1OCCCC[C@H](C)Oc2ccc(NC(=O)c3ccncc3)cc2C(=O)N([C@H](C)CO)C[C@@H]1C	.	.	.	.	.
CC[C@H]1C/C=C\Cc2ccccc2[C@@H](C(=O)C[C@@H](O)CC(C)=O)OC1=O	.	17.7	.	.	.
NC(=O)c1ccc(NC(=O)COC(=O)CCC(=O)c2ccc(Cl)cc2)cc1	/	.	/	43.3	.
Cc1ccc(S(=O)(=O)Nc2ccccc2NS(=O)(=O)c2ccc(C)cc2)cc1	?	.	/	.	.
COCC(=O)N1[C@@H](CO)[C@H](c2ccccc2)C12CN(C(=O)c1ccccc1)C2	.	.	/	/	.
Cc1ccc2nc(SC(C)C(=O)N3CC(C)OC(C)C3)[nH]c2c1 (centres undefined)	.	22.4	/	43.0	.
SMILES	E-sel inducer	SIRT5 inh	miR122 inh	FGF22 binding	S100A4 MyoIIA
COc1ccc(C(=O)Nc2cccnc2Sc2ccc(Cl)cc2)cc1	/	.	.	29	.
C[C@@H]1CCCCO[C@H](CN(C)S(=O)(=O)c2cn(C)cn2)[C@@H](C)CN([C@@H](C)CO)C(=O)c2cc(NC(=O)C3CCCCC3)ccc2O1	.	.	.	/	.
CN(C(=O)CS(=O)(=O)Cc1ccccc1Cl)c1ccccc1	.	.	.	43.3	.
CCCn1c(N)c(C(=O)CSc2nnc(C3CC3)n2-c2ccccc2)c(=O)[nH]c1=O	/	.	.	.	.
CO[C@@H](CN(C)S(=O)(=O)c1ccc(F)cc1)[C@H](C)CN(Cc1ccccc1Cl)[C@H](C)CO	.	.	/	.	.
COc1ccc(C2=NN(CCC(=O)NC3CCCCCC3)C(=O)CC2)cc1	/	.	.	.	.
C[C@@H]1CN([C@H](C)CO)C(=O)c2cc(NC(=O)c3ccccc3)ccc2O[C@@H](C)CCCCO[C@H]1CN(C)Cc1ccncc1	.	.	.	.	.
CC(=O)c1ccc(NC(=O)C(C)N(C)CC(=O)Nc2ccc(N3CCOCC3)cc2)cc1 (centres undefined)	.	.	.	.	.
COc1cc(CCCN2C(=O)C(=O)NC[C@@H]2Cc2ccc(O)cc2)cc(OC)c1OC	.	.	.	.	.
O=C(N/N=C/C=C\c1ccco1)c1cccs1	/	.	.	44	.
CSC1=NSC2=NC(=O)/C(=C/c3coc4ccc(O)cc4c3=O)C(=N)N12	/	21	.	/	.
O=C(NCc1ccco1)c1ccc(S(=O)(=O)N2CCCCC2)cc1	/	.	/	44	.
CCOC(=O)CNC(=O)C1Cc2ccccc2CN1S(=O)(=O)c1cccs1 (centres undefined)	.	.	.	43.4	.
O=C(C[C@@H]1C=C[C@@H](NC(=O)NC2CCCCC2)[C@@H](CO)O1)NCc1ccc(Cl)cc1	.	.	/	.	.
O=S(=O)(c1ccc2c(c1)CCN2)N1CCOCC1	.	.	/	.	.
C[C@@H]1CCCCO[C@H](CN(C)C(=O)Nc2ccc(F)cc2)[C@H](C)CN([C@H](C)CO)C(=O)c2cc(NC(=O)Cc3ccccc3)ccc2O1	.	.	.	.	.
CC(=O)NC1C(=O)N(CCN2CCOCC2)c2ccc(F)cc21 (centres undefined)	53	.	/	.	.
CCC(=O)N(C)C[C@H]1Oc2ncc(-c3ccc(C(=O)N(C)C)cc3)cc2C(=O)N([C@@H](C)CO)C[C@H]1C	.	.	.	.	111
Cc1ccc(S(=O)(=O)Nc2ccc3c(c2)C(=O)N([C@H](C)CO)C[C@@H](C)[C@H](CN(C)S(=O)(=O)c2ccccc2)OCCCC[C@@H](C)O3)cc1	.	.	.	/	.
O=C(NCCCCCNC(=O)c1ccccn1)c1ccccn1	.	.	.	.	.
CC(=O)CC1c2cc(F)ccc2C=C(c2ccsc2)N1c1ccc(C#Cc2cncn2C)cc1 (centres undefined)	.	.	/	1.8	.
Cc1ccc(CNC(=O)CSCc2ccccc2)cc1	/	.	/	.	.
C[C@@H]1CN([C@@H](C)CO)C(=O)c2cc(C#CC3CCCCC3)cnc2O[C@H]1CN(C)S(=O)(=O)c1cccc(F)c1	/	22	.	.	.
